Results as given in ChEMBL document CHEMBL4477216, “Discovery and Optimization of Small Molecule Splicing Modifiers of Survival Motor Neuron 2 as a Treatment for Spinal Muscular Atrophy” (J Med Chem, 2016).

Columns and labels:
Homo sapiens [1] = organism: Homo sapiens; assay: Inhibition of mRNA splicing of SMN2 exon 7 in GM03813 fibroblasts derived from SMA patient assessed as compound concentration required to increase SMN protein level by 1.5 times after 24 hrs by HTRF assay
Homo sapiens [2] = organism: Homo sapiens; assay: Inhibition of mRNA splicing of human SMN2 exon 7 transfected in HEK293H cells assessed as compound concentration required to increase full-length SMN2 mRNA level by 1.5 times after 24 hrs by RT-qPCR analysis relative to GAPDH; assay type: cell-based
Method in brief: (§1)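 HEK293H cells stably carrying the SMN2 minigene (exon 6 to 5' exon 8 fused to firefly luciferase) were plated and held for 6 h, then treated 24 h in duplicate at varying concentrations (0.5% DMSO). Full-length minigene mRNA and GAPDH were quantified by TaqMan RT-qPCR using actual PCR efficiencies. Results were normalized to GAPDH and DMSO and expressed as fold change versus DMSO.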

Homo sapiens [3] = organism: Homo sapiens; assay: Inhibition of mRNA splicing of human SMN2 exon 7 transfected in HEK293H cells assessed as compound concentration required to increase full-length SMN2 mRNA level by 1.5 times after 24 hrs by RT-qPCR analysis; assay type: cell-based; method in brief: as §1
Homo sapiens [4] = organism: Homo sapiens; assay: Inhibition of mRNA splicing of human SMN2 exon 7 transfected in HEK293H cells assessed as maximum fold of increase in full-length SMN2 mRNA level after 24 hrs by RT-qPCR analysis relative to control; assay type: cell-based; method in brief: as §1
Homo sapiens [5] = organism: Homo sapiens; assay: Inhibition of mRNA splicing of human SMN2 exon 7 transfected in HEK293H cells assessed as maximum fold of increase in full-length SMN2 mRNA level after 24 hrs by RT-qPCR analysis relative to GAPDH; assay type: cell-based; method in brief: as §1
Homo sapiens [6] = organism: Homo sapiens; assay: Inhibition of mRNA splicing of SMN2 exon 7 in GM03813 fibroblasts derived from SMA patient assessed as maximum fold increase of SMN protein level by 1.5 times after 24 hrs by HTRF assay relative to control
[7] = AUC (0 to 6 hrs) in Sprague-Dawley rat at 10 mg/kg, po; assay type: ADME, organism-based; set-up: dose 10 mg/kg, time < 6 hr, route oral; details: in vivo
Method in brief: (§2)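 Male Sprague-Dawley rats got a single oral 10 mg/kg dose as a suspension in 0.5% hydroxypropyl methylcellulose with 0.1% Tween-80. Plasma was sampled at several time points up to 6 h post dose to give AUC0-6h. Total brain concentration was taken at 6 h to give the brain/plasma ratio.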

[8] = Efflux ratio of apparent permeability from basolateral to apical over apical to basolateral side in human Caco2 cells; assay type: ADME, cell-based; details: Caco-2
Method in brief: (§3)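 Bidirectional permeability was measured across a Caco-2 cell monolayer. Papp was reported, and efflux was expressed as the B-A/A-B ratio.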

[9] = Protein binding in human plasma; assay type: ADME, cell-free; details: read-out: PPB (converted)
[10] = Apparent permeability in human Caco2 cells; assay type: ADME, cell-based; details: Caco-2; method in brief: as §3
[11] = Ratio of drug level in brain to plasma of Sprague-Dawley rat at 10 mg/kg, po measured at 6 hrs; assay type: ADME, organism-based; details: brain and plasma, read-out: BPR; method in brief: as §2

| EC1.5 (Homo sapiens [1]) | Compound | EC1.5 (Homo sapiens [2]) | other results |
| --- | --- | --- | --- |
| 66 nM | Cc1cn2cc(-c3cc4ccc(N5CCNCC5)cc4oc3=O)ccc2n1 | 5 nM |  |
| 5 nM | Cc1cn2cc(-c3cc4ccc(N5CCN[C@@H](C)C5)cc4oc3=O)nc2c(C)n1 | 1 nM |  |
| > 10000 nM | COc1ccc(-c2cc3ccc(N4CCNCC4)cc3oc2=O)cc1 | 2000 nM | fold change (FC) (Homo sapiens [6]): 1.1 |
| 2500 nM | COc1ccc(-c2cc(=O)n3cc(N4CCNCC4)ccc3c2)cc1OC | 920 nM | fold change (FC) (Homo sapiens [6]): 1.6 |
| > 10000 nM | COc1ccc(-c2cnc3cc(N4CCNCC4)ccn3c2=O)cc1OC | 3200 nM | fold change (FC) (Homo sapiens [6]): 1 |
| > 10000 nM | COc1ccc(-c2cc3ccc(N4CCNCC4)cc3c(=O)[nH]2)cc1OC | 1400 nM | fold change (FC) (Homo sapiens [6]): 1.2 |
| 300 nM | Cc1cn2nc(-c3cc(=O)n4cc(N5CCN(C)CC5)ccc4n3)cc2cn1 |  | AUC(0-t) at 6 h [7]: < 10 ng·h/mL |
| 640 nM | Cc1cn2cc(-c3cc4ccc(N5CC[C@H]6CNC[C@H]65)cc4oc3=O)nc2c(C)n1 | 28 nM |  |
| > 10000 nM | COc1ccc(-c2cc3ccc(N4CCNCC4)cn3c(=O)n2)cc1OC | > 10000 nM | fold change (FC) (Homo sapiens [6]): 1 |
| 160 nM | Cc1ccc2nc(-c3cc4ccc(N5CCNCC5)cc4oc3=O)cn2c1 | 140 nM |  |
| > 10000 nM | O=c1oc2cc(N3CCNCC3)ccc2cc1-c1nc2ccccc2o1 | 8700 nM | EC1.5 (Homo sapiens [3]): 10 µM; fold change (FC) (Homo sapiens [6]): 1; fold change (FC) (Homo sapiens [4]): 7; fold change (FC) (Homo sapiens [5]): 25 |
| 62 nM | CCN1CCN(c2ccc3cc(-c4cn5cc(C)nc(C)c5n4)c(=O)oc3c2)CC1 | 10 nM |  |
| 130 nM | Cc1cn2nc(-c3cc(=O)n4cc(N5CCC(N(C)C)CC5)ccc4n3)cc2c(C)n1 | 20 nM |  |
| > 10000 nM | COc1ccc(-c2nc3ccc(N4CCNCC4)cc3[nH]c2=O)cc1OC | 2200 nM | fold change (FC) (Homo sapiens [6]): 1.1 |
| > 10000 nM | COc1ccc(-c2cc3ccc(N4CCNCC4)cc3oc2=O)cc1OC | 620 nM | fold change (FC) (Homo sapiens [6]): 1.3 |
| 71 nM | Cc1cn2nc(-c3cc(=O)n4cc(N5CCN[C@H](C)C5)ccc4n3)cc2c(C)n1 | 11 nM |  |
| 60 nM | Cc1cn2cc(-c3cc(=O)n4cc(N5CCNCC5)ccc4n3)cc(C)c2n1 | 48 nM |  |
| 5 nM | Cc1cn2cc(-c3cc4ccc(N5CCNCC5)cc4oc3=O)nc2cn1 | 2 nM |  |
| 360 nM | O=c1oc2cc(N3CCNCC3)ccc2cc1-c1cn2ccsc2n1 | 110 nM | fold change (FC) (Homo sapiens [6]): 1.5 |
| 76 nM | Cc1cn2cc(-c3cc4ccc(N5CCN[C@@H](C(C)C)C5)cc4oc3=O)nc2c(C)n1 | 23 nM |  |
| > 10000 nM | COc1ccc(-c2cc3ccc(N4CCNCC4)nc3oc2=O)cc1OC | 8800 nM | fold change (FC) (Homo sapiens [6]): 1 |
| 120 nM | Cc1cn2cc(-c3cc4ccc(N5CCN(C)CC5)cc4c(=O)o3)nc2cn1 |  | AUC(0-t) at 6 h [7]: < 10 ng·h/mL |
| > 10000 nM | O=c1oc2cc(N3CCNCC3)ccc2cc1-c1cn2ccccc2n1 | 380 nM | fold change (FC) (Homo sapiens [6]): 1.3 |
| 63 nM | Cc1cn2cc(-c3cc4ccc(N5CCN(C)[C@@H](C)C5)cc4oc3=O)nc2c(C)n1 |  | Kp at 6 h [11]: 19; AUC(0-t) at 6 h [7]: 260 ng·h/mL |

The remaining lines, values behind:

| Compound | EC1.5 (Homo sapiens [1]) | EC1.5 (Homo sapiens [2]) | other results |
| --- | --- | --- | --- |
| Cc1cn2cc(-c3cc4ccc(N5CCN[C@H](C)C5)cc4oc3=O)nc2c(C)n1 | 13 nM | 3 nM |  |
| O=c1oc2cc(N3CCCCC3)ccc2cc1-c1nc2ccccc2o1 |  | > 32000 nM | EC1.5 (Homo sapiens [3]): > 32 µM; fold change (FC) (Homo sapiens [4]): 1; fold change (FC) (Homo sapiens [5]): 1 |
| Cc1cn2cc(-c3cc4ccc(N5CCN(CCCF)[C@@H](C)C5)cc4oc3=O)nc2c(C)n1 | 60 nM | 19 nM |  |
| Cc1cn2nc(-c3cc4ccc(C5CCN(C)CC5)cc4oc3=O)cc2c(C)n1 | > 10000 nM | > 10000 nM |  |
| CCc1ccc2nc(-c3cc4ccc(N5CCNCC5)cc4oc3=O)cn2c1 | > 10000 nM | 2700 nM |  |
| Cc1cn2cc(-c3cc(=O)n4cc(N5CCNCC5)ccc4n3)nc2c(C)n1 | 430 nM | 180 nM |  |
| COc1ccc(-c2cc(=O)n3cc(N4CCNCC4)ccc3n2)cc1OC | 830 nM | 120 nM | fold change (FC) (Homo sapiens [6]): 1.6 |
| Cc1cn2cc(-c3cc4ccc(N5CCN(CCF)[C@@H](C)C5)cc4oc3=O)nc2c(C)n1 | 450 nM | 37 nM |  |
| COc1ccc(-c2cn3ccc(N4CCNCC4)cc3nc2=O)cc1OC | > 10000 nM | > 10000 nM | fold change (FC) (Homo sapiens [6]): 1 |
| Cc1cc2oc(-c3cc4ccc(N5CCNCC5)cc4oc3=O)cc2c(C)n1 | > 10000 nM | 1500 nM |  |
| Cc1cn2cc(-c3cc4ccc(N5CCN(C)CC5)cc4oc3=O)nc2cn1 | 69 nM |  | efflux ratio [8]: 0.74; fraction unbound [9]: 0.03; Papp [10]: 2.7 ×10⁻⁶ cm/s; AUC(0-t) at 6 h [7]: < 10 ng·h/mL |
| Cc1cn2nc(-c3cc(=O)n4cc(N5CCN(C6CC6)CC5)ccc4n3)cc2c(C)n1 | 690 nM | 380 nM |  |
| O=c1oc2cc(N3CCNCC3)ccc2cc1-c1nc2ccccc2[nH]1 | > 10000 nM | 430 nM | fold change (FC) (Homo sapiens [6]): 1.2 |
| Cc1cc2cc(-c3cc4ccc(N5CCNCC5)cc4oc3=O)oc2c(C)n1 | 16 nM | 4 nM |  |
| Cc1cn2nc(-c3cc(=O)n4cc(N5CCNCC5)ccc4n3)cc2c(C)n1 | 31 nM | 6 nM | efflux ratio [8]: 2.8; fraction unbound [9]: 0.3; Papp [10]: 14 ×10⁻⁶ cm/s; Kp at 6 h [11]: < 0.1; AUC(0-t) at 6 h [7]: 380 ng·h/mL |
| Cc1cn2nc(-c3cc(=O)n4cc(C5CCN(C)CC5)ccc4n3)cc2c(C)n1 | 210 nM | 53 nM |  |
| CCc1nc(C)cn2cc(-c3cc4ccc(N5CCNCC5)cc4oc3=O)nc12 | 210 nM | 10 nM |  |
| Cc1cn2cc(-c3cc4ccc(N5CCNCC5)cc4c(=O)o3)nc2c(C)n1 | 39 nM | 8 nM | efflux ratio [8]: 2.6; fraction unbound [9]: 0.1; Papp [10]: 4.4 ×10⁻⁶ cm/s; Kp at 6 h [11]: 0.6; AUC(0-t) at 6 h [7]: 280 ng·h/mL |

| Compound | EC1.5 (Homo sapiens [1]) | EC1.5 (Homo sapiens [2]) | other results |
| --- | --- | --- | --- |
| COc1ccc(-c2cc3ccc(N4CCNCC4)cc3c(=O)o2)cc1OC | 290 nM | 80 nM | fold change (FC) (Homo sapiens [6]): 1.6 |
| O=c1oc2cc(N3CCNCC3)ccc2cc1-c1nc2ccccc2s1 | > 10000 nM | 1000 nM | fold change (FC) (Homo sapiens [6]): 1 |
| Cc1cn2cc(-c3cc4ccc(N5CCN6CCC[C@H]6C5)cc4oc3=O)nc2c(C)n1 | 66 nM | 21 nM |  |
| Cc1cn2cc(-c3cc4ccc(N5CCNCC5)cc4oc3=O)cc2c(C)n1 | 29 nM | 4 nM |  |
| Cc1cn2cc(-c3cc4ccc(CCCN(C)C)cc4oc3=O)nc2c(C)n1 | 220 nM | 58 nM |  |
| Cc1cn2cc(-c3cc4ccc(N5CCNCC5)cc4oc3=O)nc2c(C)n1 | 15 nM | 2 nM | Kp at 6 h [11]: 6.5; AUC(0-t) at 6 h [7]: 340 ng·h/mL |
| Cc1cn2cc(-c3cc4ccc(N5CCN(C(C)(C)C)CC5)cc4oc3=O)nc2c(C)n1 | > 10000 nM | 59 nM |  |
| Cc1cn2nc(-c3cc(=O)n4cc(N5CCN[C@@H](C)C5)ccc4n3)cc2c(C)n1 | 160 nM | 19 nM |  |
| CN(C)c1ccc2cc(-c3nc4ccccc4o3)c(=O)oc2c1 |  | 22000 nM | EC1.5 (Homo sapiens [3]): > 32 µM; fold change (FC) (Homo sapiens [4]): 1.2; fold change (FC) (Homo sapiens [5]): 1.5 |
| O=c1oc2cc(N3CCOCC3)ccc2cc1-c1nc2ccccc2o1 |  | > 32000 nM | EC1.5 (Homo sapiens [3]): > 32 µM; fold change (FC) (Homo sapiens [4]): 1.1; fold change (FC) (Homo sapiens [5]): 1 |
| Cc1cn2cc(-c3cc4ccc(N5CCN(C)CC5)cc4oc3=O)nc2c(C)n1 | 31 nM | 18 nM | efflux ratio [8]: 1.1; fraction unbound [9]: 0.03; Papp [10]: 1.4 ×10⁻⁶ cm/s; Kp at 6 h [11]: 0.7; AUC(0-t) at 6 h [7]: 530 ng·h/mL |
| Cc1cn2cc(-c3cc4ccc(N5C[C@H]6CNC[C@H]6C5)cc4oc3=O)nc2c(C)n1 | 13 nM | 1 nM |  |
| Cc1cn2cc(-c3cc4ccc(N5CCC(N(C)C)CC5)cc4oc3=O)nc2c(C)n1 | 61 nM | 11 nM |  |
| O=c1oc2cc(N3CCNCC3)ccc2cc1-c1ccccc1 | > 10000 nM | > 32000 nM | fold change (FC) (Homo sapiens [6]): 1 |
| Cc1cn2cc(-c3cc4ccc(C5CCN(C)CC5)cc4oc3=O)nc2c(C)n1 | 50 nM | 11 nM |  |
| O=c1oc2cc(N3CCNCC3)ccc2cc1-c1cn2ccncc2n1 | 120 nM | 70 nM |  |
| Cc1cn2nc(-c3cc(=O)n4cc(N5CCN6CCC[C@H]6C5)ccc4n3)cc2c(C)n1 | 150 nM | 120 nM |  |
